In ChEMBL document CHEMBL2057123, “Design and synthesis of novel lactate dehydrogenase A inhibitors by fragment-based lead generation” (J Med Chem, 2012):
Calls of active or inactive are those of the source. The rule behind the calls is not given here.

Assays:
[1] = target: T1, L-lactate dehydrogenase A chain (Homo sapiens, UniProt P00338); assay: Inhibition of full length human recombinant LDHA expressed in Escherichia coli BL21 (DE3) cells after 10 mins by spectrophotometric analysis
[2] = target: T1, L-lactate dehydrogenase A chain; assay: Binding affinity to 6-His-tagged human LDHA (2 to 322 amino acid residue) expressed in Escherichia coli BL21 (DE3) cells by NMR analysis in presence of NADH
[3] = target: T1, L-lactate dehydrogenase A chain; assay: Binding affinity to 6-His-tagged human LDHA (2 to 322 amino acid residue) expressed in Escherichia coli BL21 (DE3) cells by SPR analysis
[4] = target: L-lactate dehydrogenase B chain (Homo sapiens, UniProt P07195); assay: Inhibition of human recombinant LDHB (2 to 334 amino acid residue) expressed in Escherichia coli BL21 (DE3) cells after 10 mins by spectrophotometric analysis
[5] = target: T1, L-lactate dehydrogenase A chain; assay: Binding affinity to 6-His-tagged human LDHA (2 to 322 amino acid residue) expressed in Escherichia coli BL21 (DE3) cells by NMR analysis in presence of NAD+
Outline: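 Ligand-observed NMR at 298 K, 600 MHz, in 100 mM HEPES pH 7.5, 2 mM TCEP, 0.02% sodium azide, with 1 mM NAD⁺ present. Binding was detected by WaterLOGSY and T₁ρ-filtered 1D spectra (LDHA 40−48 μM monomer). […] Single experiment.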

L-lactate dehydrogenase B chain, sequence (P07195 whole entry, the tested form may be a part): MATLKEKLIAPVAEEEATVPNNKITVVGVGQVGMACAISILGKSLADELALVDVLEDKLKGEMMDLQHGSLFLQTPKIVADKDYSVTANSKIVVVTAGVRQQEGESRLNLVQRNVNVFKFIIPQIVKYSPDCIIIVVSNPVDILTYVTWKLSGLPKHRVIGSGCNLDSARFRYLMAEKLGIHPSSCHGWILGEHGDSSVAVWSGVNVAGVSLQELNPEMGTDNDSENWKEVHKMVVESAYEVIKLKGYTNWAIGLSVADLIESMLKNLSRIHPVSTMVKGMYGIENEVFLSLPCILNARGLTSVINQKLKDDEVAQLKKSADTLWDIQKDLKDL

Row | Compound | IC50 [1] | Kd ([2]; read-out: Kd) | Kd ([3]; read-out: Kd) | also measured
1 | COCCNc1ncnc2ccccc12 | > 500 µM | 2400 µM | 3000 µM | 
2 | NC(=O)C1=CN([C@@H]2O[C@H](COP(=O)(O)O)[C@@H](O)[C@H]2O)C=CC1 | > 500 µM | 4000 µM |  | Kd ([3]; bl21-de3): Not Active
3 | CC(=O)Nc1ccc2nc(C)sc2c1 | > 500 µM |  | 790 µM | 
4 | CCCSc1nc2ccc(NC(=O)CCNC(=O)NCCOc3ccc(CC(C(=O)O)C(=O)O)cc3)cc2s1 | 3.1 µM |  | 0.046 µM | 
5 | Cc1nc2ccc(NC(=O)CCNC(=O)CCCc3ccc(CC(C(=O)O)C(=O)O)cc3)cc2s1 | 0.5 µM |  |  | 
6 | NS(=O)(=O)c1ccc(O)c2ccccc12 | > 500 µM | 400 µM |  | Kd ([3]; bl21-de3): Not Active
7 | O=C(O)CC(=O)O [MALONIC ACID] |  | 5000 µM |  | 
8 | Cc1nc2ccc(NC(=O)CCNC(=O)NCCOc3ccc(CC(C(=O)O)C(=O)O)cc3)cc2s1 | 4.2 µM |  |  | 
9 | Cc1nc2ccc(NC(=O)CCNC(=O)NCCc3ccc(CC(C(=O)O)C(=O)O)cc3)cc2s1 | 1.9 µM |  |  | 
10 | NC(=O)C1=CN([C@@H]2O[C@H](COP(=O)(O)OP(=O)(O)OC[C@H]3O[C@@H](n4cnc5c(N)ncnc54)[C@H](O)[C@@H]3O)[C@@H](O)[C@H]2O)CCC1 | 132 µM |  | 12.8 µM | IC50 [4]: 9.4 µM; Activity [5]: Active
11 | Cc1nc2ccc(NC(=O)CCC(=O)O)cc2s1 | > 500 µM | 540 µM | 500 µM | 
12 | CCCSc1nc2ccc(NC(=O)CCNC(=O)NCCc3ccc(OC(C(=O)O)C(=O)O)cc3)cc2s1 | 7.4 µM |  | 0.18 µM | 
13 | CCCSc1nc2ccc(NC(=O)CCNC(=O)CCCc3ccc(CC(C(=O)O)C(=O)O)cc3)cc2s1 | 0.27 µM |  | 0.008 µM | 
14 | COc1ccc(CC(C(=O)O)C(=O)O)cc1 | > 500 µM | 240 µM | 1100 µM | 
15 | O=C(O)c1ccc2ccccc2c1O [CARBOXYNAPHTHOL] | > 500 µM | 640 µM |  | Kd ([3]; bl21-de3): Not Active
16 | Clc1ccccc1-c1nnn[nH]1 |  |  |  | Kd ([3]; bl21-de3): Not Active
17 | Nc1ncnc2c1ncn2[C@@H]1O[C@H](COP(=O)(O)O)[C@@H](O)[C@H]1O [ADENOSINE PHOSPHATE] | > 500 µM | 650 µM |  | Kd ([3]; bl21-de3): Not Active
18 | CCCSc1nc2ccc(NC(=O)CCNC(=O)NCCc3ccc(CC(C(=O)O)C(=O)O)cc3)cc2s1 | 0.29 µM |  | 0.06 µM | 
19 | Cc1nc2ccc(NC(=O)CCNC(=O)NCCOc3ccc(CCC(=O)O)cc3)cc2s1 | 86.2 µM |  | 3.2 µM | 
20 | O=C(O)c1nsnc1O | 450 µM |  |  | IC50 [4]: 7.8 µM; Kd ([3]; bl21-de3): Not Active
21 | Cc1nc2ccc(NC(=O)CCNC(=O)NCCc3ccc(OC(C(=O)O)C(=O)O)cc3)cc2s1 | 29.5 µM |  | 1.2 µM | 
22 | CCCSc1nc2ccc(NC(=O)CCNC(N)=O)cc2s1 | > 500 µM |  | 35 µM | Kd ([2]; bl21-de3): Active
23 | CCCSc1nc2ccc(NC(=O)CCC(=O)O)cc2s1 | > 500 µM | 92 µM | 40 µM | 
24 | O=c1[nH]n(-c2ccccc2)c2ncccc12 | > 500 µM | 300 µM | 1600 µM | 
25 | c1cncc(-c2nc3ccccc3[nH]2)c1 | > 500 µM | 1400 µM |  | Kd ([3]; bl21-de3): Not Active
26 | Cc1nc2ccc(NC(=O)CCNC(N)=O)cc2s1 |  |  |  | Kd ([2]; bl21-de3): Active
27 | O=C(O)c1cc2c(C(F)(F)F)cc(-c3ccccc3)cc2n1O | > 500 µM | > 9 µM |  | 
